# Reference: ChEMBL document CHEMBL1687923, “Discovery of N-hydroxyindole-based inhibitors of human lactate dehydrogenase isoform A (LDH-A) as starvation agents against cancer cells” (J Med Chem, 2011)
# The source made the active and inactive calls. The calls are words filed in the database; no cut-off is given here.
# How the values were obtained:
# [1] = molecular target: T1, L-lactate dehydrogenase A chain (Homo sapiens, UniProt P00338); assay: Inhibition of human LDH-A using pyruvate as substrate and NADH as cofactor at 125 uM after 5 mins by calorimetric assay relative to control
# [2] = molecular target: L-lactate dehydrogenase B chain (Homo sapiens) (UniProt P07195); assay: Inhibition of human LDH-B using pyruvate as substrate and NADH as cofactor at 125 uM after 5 mins by calorimetric assay relative to control
# In short: (§1)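 Purified human LDH1 (LDH-B4), run as for LDH-A but only under pyruvate saturation (2 mM sodium pyruvate) with 25 µM NADH. Test compound at 125 µM, 37 °C, phosphate buffer. Activity is the A340 decrease from NADH consumption, read every 30 s for 5 min. Percent inhibition is relative to control, as mean ± SD of two or more independent experiments. Detection limit is 3%.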
# [3] = molecular target: T1, L-lactate dehydrogenase A chain; assay: Competitive inhibition of human LDH-A using NADH as substrate after 5 mins by calorimetric assay relative to control
# In short: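 Ki values from Lineweaver-Burk double-reciprocal plots. Enzyme is purified human LDH5 (LDH-A4), 0.005 units, in 100 mM sodium phosphate pH 7.4 at 37 °C. Pyruvate is held saturating at 2 mM while NADH is varied from 12.5 to 150 µM. Inhibitor is at 25–100 µM. NADH oxidation is read as A340 every 30 s for 5 min, in triplicate.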
# [4] = molecular target: L-lactate dehydrogenase B chain (Homo sapiens) (UniProt P07195); assay: Inhibition of human LDH-B using saturating concentration of pyruvate and NADH as cofactor after 5 mins by calorimetric assay relative to control; in short: as §1
# MSTO-211H = assay: Cytotoxicity against human MSTO-211H cells after 48 hrs by sulforhodamine B assay; type: functional, cell-based
# In short: (§2)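 Cells grown in RPMI 1640 with 10% FCS, 2 mM glutamine and penicillin/streptomycin, at 37 °C in 5% CO2 under normoxia. Compounds (10 mM DMSO stocks) are added on day 1 after plating at 1–100 µM, in triplicate, for 48 h. DMSO 0.25% v/v serves as control. Cells are TCA-fixed, stained with SRB and read at 492 nm. Growth is calculated relative to T0 and control. IC50 reported as mean ± SD from at least two experiments.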
# [5] = Cytotoxicity against human LPc028 cells after 48 hrs by sulforhodamine B assay; type: functional, cell-based; settings: LPc028, 48 h; in short: as §2
# ADDP cell line = assay: Induction of apoptosis in human ADDP cells assessed as appearance of sub-G1 cell subpopulation at compound IC50 after 24 hrs by flow cytometry; type: functional, cell-based
# In short: (§3)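 Cells are trypsinized, pelleted and stained with cold propidium iodide buffer for 30 min on ice. DNA content is measured by flow cytometry (10 000 cells/sample) to give G0/G1, S and G2/M fractions and the sub-G1 population. Results are mean ± SE of three experiments, analyzed by t-test or ANOVA.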
# NCI-H2052 = assay: Cytotoxicity against human NCI-H2052 cells after 48 hrs by sulforhodamine B assay; type: functional, cell-based; settings: NCI-H2052, 48 h; in short: as §2
# HS27 = assay: Cytotoxicity against immortalized human HS27 cells after 48 hrs by sulforhodamine B assay; type: functional, cell-based; settings: HS27, 48 h; in short: as §2
# [6] = Cytotoxicity against human LPc067 cells after 48 hrs by sulforhodamine B assay; type: functional, cell-based; settings: LPc067, 48 h; in short: as §2
# NCI-H630 [7] = assay: Induction of apoptosis in human NCI-H630 cells assessed as appearance of sub-G1 cell subpopulation at compound IC50 after 24 hrs by flow cytometry; type: functional, cell-based; in short: as §3
# A2780 = assay: Cytotoxicity against human A2780 cells after 48 hrs by sulforhodamine B assay; type: functional, cell-based; settings: A2780, 48 h; in short: as §2
# [8] = Cytotoxicity against immortalized human HPNE cells expressing human TERT after 48 hrs by sulforhodamine B assay; type: functional, cell-based; in short: as §2
# NCI-H28 = assay: Cytotoxicity against human NCI-H28 cells after 48 hrs by sulforhodamine B assay; type: functional, cell-based; settings: NCI-H28, 48 h; in short: as §2
# ADDP = assay: Effect on cell cycle distribution in human ADDP cells assessed as DNA content after 24 hrs by flow cytometry; type: functional, cell-based; in short: as §3
# [9] = Cytotoxicity against human LPc006 cells grown in hypoxic condition after 48 hrs by sulforhodamine B assay relative to normoxygenated cells; type: functional, cell-based; settings: LPc006, 48 h
# In short: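 LPC006 primary pancreatic cancer cells are treated with compounds at 1–100 µM for 48 h under hypoxia (1% O2, 5% CO2, 94% N2, 37 °C). Read-out is the SRB assay at 492 nm with growth calculated relative to T0 and control. IC50 is the mean ± SE of three independent experiments and is compared with normoxic cells by Student's t-test.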
# [10] = Cytotoxicity against human ADDP cells after 48 hrs by sulforhodamine B assay; type: functional, cell-based; in short: as §2
# NCI-H630 [11] = assay: Cytotoxicity against human NCI-H630 cells after 48 hrs by sulforhodamine B assay; type: functional, cell-based; settings: NCI-H630, 48 h; in short: as §2
# [12] = molecular target: T1, L-lactate dehydrogenase A chain; assay: Competitive inhibition of human LDH-A using pyruvate as substrate after 5 mins by calorimetric assay relative to control
# In short: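 Ki values from Lineweaver-Burk double-reciprocal plots. Enzyme is purified human LDH5 (LDH-A4), 0.005 units, in 100 mM sodium phosphate pH 7.4 at 37 °C. NADH is held saturating at 200 µM while sodium pyruvate is varied from 25 µM to 1 mM. Inhibitor is at 25–100 µM. A340 decrease is read every 30 s for 5 min, in triplicate.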
# [13] = Cytotoxicity against human LPc006 cells after 48 hrs by sulforhodamine B assay; type: functional, cell-based; settings: LPc006, 48 h; in short: as §2
# NCI-H630 [14] = assay: Effect on cell cycle distribution in human NCI-H630 cells assessed as DNA content after 24 hrs by flow cytometry; type: functional, cell-based; in short: as §3
# NCI-H2452 = assay: Cytotoxicity against human NCI-H2452 cells after 48 hrs by sulforhodamine B assay; type: functional, cell-based; settings: NCI-H2452, 48 h; in short: as §2
# HeLa [15] = assay: Reduction in lactate production in perfused human HeLa cells assessed as lactate to glucose ratio at 500 uM after 12 hrs by NMR spectroscopy using D-[1,6-13C2]glucose as substrate relative to control; type: functional
# In short: (§4)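 HeLa cells are grown in RPMI-1640 with 10% FBS to 80% confluency, then washed for 15 min in glucose-free DMEM. Medium is replaced with DMEM containing 10 mM D-[1,6-13C2]glucose. Compound is added from 100× DMSO stocks (1% DMSO final), with vehicle controls, at 37 °C under normoxia. Medium is sampled at 6 and 12 h. 13C NMR gives the lactate-C3 (20.28 ppm) to glucose-C6 (60.95 ppm) peak-area ratio.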
# HeLa [16] = assay: Reduction in lactate production in perfused human HeLa cells at < 400 uM after 12 hrs by NMR spectroscopy using D-[1,6-13C2]glucose as substrate; type: functional, cell-based; in short: as §4
# HeLa [17] = assay: Reduction in lactate production in perfused human HeLa cells at 400 uM after 12 hrs by NMR spectroscopy using D-[1,6-13C2]glucose as substrate; type: functional; parameters: scale not given: the % may be the effect or the level left; in short: as §4
# L-lactate dehydrogenase B chain (Homo sapiens), sequence (P07195 2-334 limits assumed): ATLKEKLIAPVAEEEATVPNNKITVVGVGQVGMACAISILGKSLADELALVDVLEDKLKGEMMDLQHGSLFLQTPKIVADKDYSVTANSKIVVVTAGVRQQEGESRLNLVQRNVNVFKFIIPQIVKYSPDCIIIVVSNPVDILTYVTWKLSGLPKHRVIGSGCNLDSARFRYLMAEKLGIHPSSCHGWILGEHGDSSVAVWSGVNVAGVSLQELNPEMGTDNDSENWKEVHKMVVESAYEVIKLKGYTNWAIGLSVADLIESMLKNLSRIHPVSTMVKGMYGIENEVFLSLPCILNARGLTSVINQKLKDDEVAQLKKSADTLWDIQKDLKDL
SMILES,inhibition [1],inhibition [2],Ki [3] [µM],inhibition [4] [%],IC50 (MSTO-211H) [µM],IC50 [5] [µM],Activity (ADDP cell line),IC50 (NCI-H2052) [µM],IC50 (HS27) [µM],IC50 [6] [µM],Activity (NCI-H630 [7]),IC50 (A2780) [µM],IC50 [8] [µM],IC50 (NCI-H28) [µM],Activity (ADDP),IC50 [9] [µM],IC50 [10] [µM],IC50 (NCI-H630 [11]) [µM],Ki [12] [µM],IC50 [13] [µM],also measured
COn1c(C(=O)O)cc2ccc(-c3ccccc3)cc21,inactive,inactive,–,–,–,–,–,–,–,–,–,–,–,–,–,–,–,–,–,–,–
O=C(O)c1cc2cc(-c3ccccc3)ccc2n1O,99%,–,10.4,< 3,2.5,48.8,Active,62.4,> 100,20.9,Active,13.7,> 100,5.8,Dose-dependent effect,0.1,14.6,17.7,15.7,14.3,Activity (NCI-H630 [14]): Dose-dependent effect; IC50 (NCI-H2452): 45.3 µM
O=C(O)c1cc2ccc(-c3nn[nH]n3)cc2n1O,11%,–,–,–,–,–,–,–,–,–,–,–,–,–,–,–,–,–,–,–,–
COC(=O)c1cc2ccc(-c3ccccc3)cc2n1O,4%,8%,–,–,–,–,–,–,–,–,–,–,–,–,–,–,–,–,–,–,–
O=C(O)c1cc2c(C(F)(F)F)cc(-c3ccccc3)cc2n1O,87%,11%,8.9,11,10.6,41.2,Active,73.2,> 100,13.5,Active,10.8,> 100,11.4,Dose-dependent effect,0.9,17,31.5,4.7,16.3,Ratio (HeLa [15]): < 0.01; Activity (HeLa [16]): inactive; Activity (NCI-H630 [14]): Dose-dependent effect; Activity (HeLa [17]): 20%; IC50 (NCI-H2452): 90.2 µM
O=C(O)c1cc2c(Br)cccc2n1O,32%,–,–,–,–,–,–,–,–,–,–,–,–,–,–,–,–,–,–,–,–
O=C(O)c1cc2cc(-c3ccccc3)ccc2[nH]1,Active,Active,–,–,–,–,–,–,–,–,–,–,–,–,–,–,–,–,–,–,–
O=C(O)c1cc2ccc(-c3ccccc3)cc2n1O,84%,–,19.8,< 3,2.4,32.3,Active,50.5,> 100,18.2,Active,10.1,> 100,7.8,Dose-dependent effect,0.36,16.3,15.1,35.4,15.7,Ratio (HeLa [15]): 0.12; Activity (NCI-H630 [14]): Dose-dependent effect; IC50 (NCI-H2452): 21.3 µM
